Test results from ChEMBL document CHEMBL5154634, “A Modular Synthetic Route Involving N-Aryl-2-nitrosoaniline Intermediates Leads to a New Series of 3-Substituted Halogenated Phenazine Antibacterial Agents” (J Med Chem, 2021).
≈ marks a conversion by molar mass, not a printed value. Calls of active or inactive are those of the source. The rule behind the calls is not given here.

What was measured:
[1] = test system: Staphylococcus aureus; assay: Induction of iron starvation in methicillin-resistant Staphylococcus aureus BAA-1707 biofilms assessed as upregulation of MW0695 gene expression at 1 uM incubated for 4 hrs by RT-qPCR analysis; type: functional
Method in brief: (§1)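 MRSA BAA-1707 grown in TSB with 0.5% glucose to OD600 ~0.8–1.0, then biofilms formed 20 h at 37 °C statically in gelatin-coated 24-well plates. Biofilms treated 4 h at 37 °C with compound (1 μM or 1/10 MBEC) or DMSO vehicle. RNA extracted; only RIN ≥7 samples used. One-step SYBR RT-qPCR; ΔCT normalised to ptaA. Three independent experiments.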

[2] = test system: Staphylococcus aureus; assay: Antibacterial activity against methicillin-resistant Staphylococcus aureus 147 assessed as bacterial growth inhibition; type: functional
[3] = test system: Staphylococcus aureus; assay: Antibacterial activity against methicillin-resistant Staphylococcus aureus 156 assessed as bacterial growth inhibition; type: functional
[4] = test system: Streptococcus pneumoniae; assay: Antibacterial activity against Streptococcus pneumoniae ATCC 6303 assessed as bacterial growth inhibition incubated for 16 to 20 hrs by turbidity based analysis; type: functional; conditions: time 16-20 hrs
[5] = test system: Staphylococcus aureus; assay: Induction of iron starvation in methicillin-resistant Staphylococcus aureus BAA-1707 biofilms assessed as upregulation of sfaA gene expression at 1/10XMBEC incubated for 4 hrs by RT-qPCR analysis; type: functional; method in brief: as §1
[6] = test system: Staphylococcus aureus; assay: Induction of iron starvation in methicillin-resistant Staphylococcus aureus BAA-1707 biofilms assessed as upregulation of sbnC gene expression at 1 uM incubated for 4 hrs by RT-qPCR analysis; type: functional; method in brief: as §1
[7] = test system: HepG2; assay: Cytotoxicity against human HepG2 cells assessed as reduction in cell viability […] by Alamar blue assay; type: toxicity, cell-based
[8] = test system: HEK293; assay: Cytotoxicity against human HEK293 cells assessed as reduction in cell viability incubated for 72 hrs by MTT assay; type: toxicity, cell-based
Method in brief: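 HEK-293 cells in DMEM with 10% FBS, 10⁴ cells/well, seeded overnight. Exposed to 0–200 μM (twofold steps, n = 6) for 72 h at 37 °C. MTT 5 mg/mL added for 4 h, formazan dissolved in DMSO, OD read at 570 nm. Inhibition % = (1 − test/untreated OD) × 100.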

[9] = test system: Enterococcus faecium; assay: Antibacterial activity against vancomycin-resistant Enterococcus faecium ATCC 700221 assessed as bacterial growth inhibition incubated for 16 hrs by broth microdilution susceptibility test; type: functional
Method in brief: (§2)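 CLSI broth microdilution with 11 twofold dilutions (0.05–50 μM). Medium was LB for the staphylococci and BHI for VRE 700221. About 10^5 cells per well from a log-phase culture. […] DMSO vehicle up to 0.5% v/v. At least three independent experiments.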

[10] = test system: Staphylococcus aureus; assay: Antibacterial activity against methicillin-resistant Staphylococcus aureus BAA-44 assessed as bacterial growth inhibition incubated for 16 hrs by broth microdilution susceptibility test; type: functional; method in brief: as §2
[11] = test system: Staphylococcus aureus; assay: Antibacterial activity against Staphylococcus aureus UAMS-1 infected in BALB/c mouse dorsal wound infection model assessed as reduction in bacterial load in wound administered topically twice a day for 3 days; type: functional; conditions: time 3 day
Method in brief: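 Female BALB/c mice, 4–6 weeks old, anesthetized with ketamine/xylazine i.p. 4.5 mm dermal punch wound inoculated with 1×10⁷ CFU in 10 μL. 50 μL PEG 400/3350 ointment or vehicle given 45 min post-inoculation, then every 12 h for 3 days. Tissue excised with 7 mm punch, homogenized, plated on ChromoAgar; CFU per lesion.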

[12] = test system: HeLa; assay: Cytotoxicity against human HeLa cells assessed as reduction in cell viability incubated for 24 hrs by LDH release assay; type: toxicity, cell-based
Method in brief: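 HeLa cells in DMEM with 10% FBS, treated at 70–80% confluence with 25, 50 and 100 μM for 24 h. LDH in supernatant measured by 30 min reaction at room temperature, then stop solution and absorbance at 490 nm. Controls: 2% Triton X-100 (maximum), medium only, DMSO vehicle. Three independent experiments.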

[13] = test system: Staphylococcus aureus; assay: Induction of iron starvation in methicillin-resistant Staphylococcus aureus BAA-1707 biofilms assessed as upregulation of MW0695 gene expression at 1/10XMBEC incubated for 4 hrs by RT-qPCR analysis; type: functional; method in brief: as §1
[14] = test system: Enterococcus faecalis; assay: Antibacterial activity against Enterococcus faecalis OG1RF ATCC 47077 assessed as bacterial growth inhibition incubated for 16 hrs by broth microdilution susceptibility test; type: functional
[15] = Binding affinity to Fe2+ assessed as compound-Fe2+ complex formation by UV-vis spectroscopy
[16] = test system: Staphylococcus epidermidis; assay: Antibiofilm activity against methicillin-resistant Staphylococcus epidermidis ATCC 35984 biofilms assessed as reduction of viable biofilm cells at 3.13 uM measured by CBD assay; type: functional
[17] = test system: Staphylococcus epidermidis; assay: Antibiofilm activity against methicillin-resistant Staphylococcus epidermidis ATCC 35984 biofilms assessed as reduction of viable biofilm cells at MBEC measured by CBD assay; type: functional
Method in brief: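 After the Calgary biofilm device assay, treated and untreated pegs were removed, sonicated 30 min in PBS and plated for CFU per peg. Log10 reduction of viable biofilm cells at the MBEC determined by comparison with untreated pegs. At least three independent experiments.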

[18] = test system: Staphylococcus aureus; assay: Induction of iron starvation in methicillin-resistant Staphylococcus aureus BAA-1707 biofilms assessed as upregulation of sfaA gene expression at 1 uM incubated for 4 hrs by RT-qPCR analysis; type: functional; method in brief: as §1
[19] = test system: Staphylococcus aureus; assay: Induction of iron starvation in methicillin-resistant Staphylococcus aureus BAA-1707 biofilms assessed as upregulation of sbnC gene expression at 1/10XMBEC incubated for 4 hrs by RT-qPCR analysis; type: functional; method in brief: as §1
[20] = test system: Staphylococcus aureus; assay: Antibiofilm activity against methicillin-resistant Staphylococcus aureus BAA-1707 biofilms assessed as biofilm killing at MBEC measured by CBD assay; type: functional
[21] = test system: Staphylococcus aureus; assay: Antibacterial activity against methicillin-resistant Staphylococcus aureus 138 assessed as bacterial growth inhibition; type: functional
[22] = test system: Staphylococcus epidermidis; assay: Bactericidal activity against methicillin-resistant Staphylococcus epidermidis ATCC 35984 planktonic cells assessed as planktonic eradication incubated for 24 hrs followed by incubation for overnight in fresh medium by Calgary biofilm device assay; type: functional
Method in brief: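 Calgary biofilm device. Biofilms grown 24 h at 37 °C in TSB with 0.5% glucose, then challenged 24 h with twofold compound dilutions. 20 μL of challenge medium transferred into fresh TSB with 0.5% glucose and incubated overnight at 37 °C. MBC is the concentration with no visible turbidity. At least three independent experiments.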

[23] = test system: Staphylococcus aureus; assay: Antibacterial activity against methicillin-resistant Staphylococcus aureus clinical isolate 2 assessed as bacterial growth inhibition; type: functional
[24] = test system: Staphylococcus aureus; assay: Antibiofilm activity against methicillin-resistant Staphylococcus aureus BAA-1707 biofilms assessed as biofilm eradication incubated for 24 hrs followed by incubation for 24 hrs in fresh medium by Calgary biofilm device assay; type: functional
Method in brief: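 Calgary biofilm device. Mid-log culture diluted 1000-fold in TSB with 0.5% glucose; biofilms grown on pegs 24 h at 37 °C. Pegs washed and challenged with twofold compound dilutions for 24 h at 37 °C, then moved to fresh medium for 24 h. MBEC is the lowest concentration leaving wells non-turbid. At least three independent experiments.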

Cc1cccc2nc3c(O)c(Br)c(Cl)c(Br)c3nc12
Activity [1]: Active
MIC [2]: 0.06 µM (≈ 0.0241 µg/mL)
MIC [3]: 0.06 µM (≈ 0.0241 µg/mL)
MIC [4]: 0.5 µM (≈ 0.201 µg/mL)
Activity [5]: Active
Activity [6]: Active
IC50 [7]: > 200 µM
IC50 [8]: 18.3 µM
MIC [9]: 0.1 µM (≈ 0.0402 µg/mL)
MIC [10]: 0.08 µM (≈ 0.0322 µg/mL)
Activity [11]: 0.82 log10CFU
IC50 [12]: > 100 µM
Activity [13]: Active
MIC [14]: 0.2 µM (≈ 0.0805 µg/mL)
Activity [15]: Active
Activity [16]: 5 log10CFU
Activity [17]: 3.65 log10CFU
Activity [18]: Active
Activity [19]: Active
Activity [20]: 99.9%
MIC [21]: 0.06 µM (≈ 0.0241 µg/mL)
MBC [22]: 0.78 µM (≈ 0.314 µg/mL)
MIC [23]: 0.06 µM (≈ 0.0241 µg/mL)
MBEC [24]: 1.56 µM
